According to ChEMBL document CHEMBL3593170 (J Nat Prod, 2015):
Calls of active or inactive are those of the source. The calls are words filed in the database; no cut-off is given here.

Experiments:
[1] = Effect on Ca2+ response in TREx-HEK cells at 300 uM by Fluo-4 AM dye-based Ca2+ imaging assay; format: ADME, cell-based; settings: human
In short: (§1)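 TREx HEK cells stably expressing hTRPV1 (tetracycline 1 μg/mL induction) or parental TREx HEK cells lacking TRPV1, Fluo-4 AM (3 μM, 1 h, 37 °C) loaded; compounds at 300 μM, capsazepine 30 μM co-added where stated; Ca2+ at 37 °C as % of 5 μM ionomycin; mean ± SEM, n = 3−7.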

[2] = biological target: T1, Transient receptor potential cation channel subfamily V member 1 (Homo sapiens, UniProt Q8NER1); experiment: Activation of human TRPV1 expressed in TREx-HEK cells at 300 uM in presence of TRPV1 antagonist CPZ by Fluo-4 AM dye-based Ca2+ imaging assay; format: cell-based; in short: as §1
[3] = biological target: T1, Transient receptor potential cation channel subfamily V member 1; experiment: Activation of human TRPV1 expressed in TREx-HEK cells at 300 uM by Fluo-4 AM dye-based Ca2+ imaging assay; format: cell-based; in short: as §1
[4] = biological target: T1, Transient receptor potential cation channel subfamily V member 1; experiment: Activation of human TRPV1 expressed in TREx-HEK cells by Fluo-4 AM dye-based Ca2+ imaging assay relative to 10 uM capsaicin; format: cell-based
[5] = biological target: Transient receptor potential cation channel subfamily M member 8 (Mus musculus) (UniProt Q8R4D5); experiment: Agonist activity at mouse TRPM8 expressed in TREx-HEK cells at 300 uM by Fluo-4 AM dye-based Ca2+ imaging assay; format: cell-based
In short: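 Mouse TRPM8 stably expressed in TREx HEK cells, induced with 1 μg/mL tetracycline; Fluo-4 AM 3 μM loading, 1 h, 37 °C; compounds 300 μM freshly diluted from DMSO; Ca2+ change read at 37 °C; ionomycin 5 μM for maximum fluorescence; menthol 100 μM agonist control, BCTC 10 μM antagonist.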

[6] = biological target: T2, Transient receptor potential cation channel subfamily A member 1 (Homo sapiens, UniProt O75762); experiment: Activation of human TRPA1 expressed in TREx-HEK cells by Fluo-4 AM dye-based Ca2+ imaging assay; format: cell-based
[7] = biological target: T1, Transient receptor potential cation channel subfamily V member 1; experiment: Activation of human TRPV1 expressed in TREx-HEK cells by Fluo-4 AM dye-based Ca2+ imaging assay; format: cell-based
[8] = biological target: T2, Transient receptor potential cation channel subfamily A member 1; experiment: Activation of human TRPA1 expressed in TREx-HEK cells by Fluo-4 AM dye-based Ca2+ imaging assay relative to 100 uM ITC; format: cell-based
[9] = biological target: T2, Transient receptor potential cation channel subfamily A member 1; experiment: Activation of human TRPA1 expressed in TREx-HEK cells at 1 uM by Fluo-4 AM dye-based Ca2+ imaging assay; format: cell-based
In short: (§2)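 Tetracycline-induced (1 μg/mL, 24 h after seeding) TREx HEK cells stably expressing hTRPA1, or TREx HEK cells not expressing TRPA1; Fluo-4 AM 3 μM loading 1 h 37 °C; Ca2+ change read at 37 °C. Response as % of 5 μM ionomycin; mean ± SEM, n = 3−8.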

[10] = Effect on Ca2+ response in TREx-HEK cells at 1 uM by Fluo-4 AM dye-based Ca2+ imaging assay; format: ADME, cell-based; settings: human; in short: as §2
[11] = biological target: T2, Transient receptor potential cation channel subfamily A member 1; experiment: Activation of human TRPA1 expressed in TREx-HEK cells at 1 uM in presence of TRPA1 antagonist HC030031 by Fluo-4 AM dye-based Ca2+ imaging assay; format: cell-based; in short: as §2
[12] = biological target: T2, Transient receptor potential cation channel subfamily A member 1; experiment: Activation of human TRPA1 expressed in TREx-HEK cells at 30 uM by Fluo-4 AM dye-based Ca2+ imaging assay; format: cell-based
In short: as §2, with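 “°C. Compounds in DMSO, diluted in measuring buffer just before addition; 1 μM (30 μM for one compound); HC030031 30 μM co-added where stated.” for “°C.”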

[13] = biological target: T2, Transient receptor potential cation channel subfamily A member 1; experiment: Activation of human TRPA1 expressed in TREx-HEK cells at 30 uM in presence of TRPA1 antagonist HC030031 by Fluo-4 AM dye-based Ca2+ imaging assay; format: cell-based
[14] = Effect on Ca2+ response in TREx-HEK cells at 30 uM by Fluo-4 AM dye-based Ca2+ imaging assay; format: ADME, cell-based; settings: human
In short: as §2, with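 “°C. Compounds in DMSO, diluted in measuring buffer just before addition; 1 μM (30 μM for one compound); HC030031 30 μM co-added where stated.” for “°C.”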

T1 sequence (Q8NER1 whole entry): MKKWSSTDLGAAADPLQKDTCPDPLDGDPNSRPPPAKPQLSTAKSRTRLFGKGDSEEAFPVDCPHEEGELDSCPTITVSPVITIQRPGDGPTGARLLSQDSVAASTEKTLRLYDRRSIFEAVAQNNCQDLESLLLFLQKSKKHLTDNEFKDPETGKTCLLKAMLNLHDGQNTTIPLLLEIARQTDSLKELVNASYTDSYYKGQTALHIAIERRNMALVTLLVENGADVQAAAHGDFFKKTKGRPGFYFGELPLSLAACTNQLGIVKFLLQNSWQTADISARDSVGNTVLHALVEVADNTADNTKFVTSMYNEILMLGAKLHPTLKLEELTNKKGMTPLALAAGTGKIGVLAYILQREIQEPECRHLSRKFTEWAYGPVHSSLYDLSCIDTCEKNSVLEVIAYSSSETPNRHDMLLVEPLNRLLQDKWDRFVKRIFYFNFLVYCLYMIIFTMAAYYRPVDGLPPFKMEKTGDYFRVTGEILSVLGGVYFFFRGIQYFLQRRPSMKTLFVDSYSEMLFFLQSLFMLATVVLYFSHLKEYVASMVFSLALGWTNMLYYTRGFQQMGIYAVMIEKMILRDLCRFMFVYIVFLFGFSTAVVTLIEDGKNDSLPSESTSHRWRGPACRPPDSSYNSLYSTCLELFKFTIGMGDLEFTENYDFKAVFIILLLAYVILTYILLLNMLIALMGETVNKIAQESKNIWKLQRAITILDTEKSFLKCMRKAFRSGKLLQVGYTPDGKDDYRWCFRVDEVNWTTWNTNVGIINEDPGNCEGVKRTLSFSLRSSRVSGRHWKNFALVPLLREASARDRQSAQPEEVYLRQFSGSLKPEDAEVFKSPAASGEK
Chain of Transient receptor potential cation channel subfamily M member 8 (Mus musculus) (Q8R4D5 whole entry): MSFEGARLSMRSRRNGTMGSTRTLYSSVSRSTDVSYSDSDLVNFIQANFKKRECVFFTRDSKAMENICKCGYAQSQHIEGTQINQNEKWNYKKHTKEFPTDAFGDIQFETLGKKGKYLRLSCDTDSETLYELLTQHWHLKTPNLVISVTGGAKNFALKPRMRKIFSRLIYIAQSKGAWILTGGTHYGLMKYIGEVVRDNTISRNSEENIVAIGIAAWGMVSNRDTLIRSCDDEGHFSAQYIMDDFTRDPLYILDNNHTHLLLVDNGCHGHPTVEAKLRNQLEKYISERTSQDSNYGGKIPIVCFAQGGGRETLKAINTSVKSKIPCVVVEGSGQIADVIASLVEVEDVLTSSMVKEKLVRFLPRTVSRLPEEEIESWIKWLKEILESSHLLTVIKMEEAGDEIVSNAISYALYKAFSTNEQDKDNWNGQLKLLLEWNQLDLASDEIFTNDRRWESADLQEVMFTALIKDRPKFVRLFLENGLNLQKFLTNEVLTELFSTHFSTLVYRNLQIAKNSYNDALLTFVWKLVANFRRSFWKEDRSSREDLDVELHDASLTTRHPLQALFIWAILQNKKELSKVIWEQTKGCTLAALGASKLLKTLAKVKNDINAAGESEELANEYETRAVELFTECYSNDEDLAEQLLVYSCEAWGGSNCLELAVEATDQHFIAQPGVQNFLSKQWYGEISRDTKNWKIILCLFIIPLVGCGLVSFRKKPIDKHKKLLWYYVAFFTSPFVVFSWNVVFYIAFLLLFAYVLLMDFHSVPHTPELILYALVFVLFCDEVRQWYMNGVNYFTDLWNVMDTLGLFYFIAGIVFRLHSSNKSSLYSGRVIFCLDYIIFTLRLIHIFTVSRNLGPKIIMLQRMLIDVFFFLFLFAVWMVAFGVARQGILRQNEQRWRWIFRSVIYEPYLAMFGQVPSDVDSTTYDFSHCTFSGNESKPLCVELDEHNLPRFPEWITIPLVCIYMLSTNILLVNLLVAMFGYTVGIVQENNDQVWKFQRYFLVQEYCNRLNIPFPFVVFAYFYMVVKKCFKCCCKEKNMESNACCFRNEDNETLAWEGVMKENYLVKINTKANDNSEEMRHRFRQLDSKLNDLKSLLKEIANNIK
T2 sequence (O75762 whole entry): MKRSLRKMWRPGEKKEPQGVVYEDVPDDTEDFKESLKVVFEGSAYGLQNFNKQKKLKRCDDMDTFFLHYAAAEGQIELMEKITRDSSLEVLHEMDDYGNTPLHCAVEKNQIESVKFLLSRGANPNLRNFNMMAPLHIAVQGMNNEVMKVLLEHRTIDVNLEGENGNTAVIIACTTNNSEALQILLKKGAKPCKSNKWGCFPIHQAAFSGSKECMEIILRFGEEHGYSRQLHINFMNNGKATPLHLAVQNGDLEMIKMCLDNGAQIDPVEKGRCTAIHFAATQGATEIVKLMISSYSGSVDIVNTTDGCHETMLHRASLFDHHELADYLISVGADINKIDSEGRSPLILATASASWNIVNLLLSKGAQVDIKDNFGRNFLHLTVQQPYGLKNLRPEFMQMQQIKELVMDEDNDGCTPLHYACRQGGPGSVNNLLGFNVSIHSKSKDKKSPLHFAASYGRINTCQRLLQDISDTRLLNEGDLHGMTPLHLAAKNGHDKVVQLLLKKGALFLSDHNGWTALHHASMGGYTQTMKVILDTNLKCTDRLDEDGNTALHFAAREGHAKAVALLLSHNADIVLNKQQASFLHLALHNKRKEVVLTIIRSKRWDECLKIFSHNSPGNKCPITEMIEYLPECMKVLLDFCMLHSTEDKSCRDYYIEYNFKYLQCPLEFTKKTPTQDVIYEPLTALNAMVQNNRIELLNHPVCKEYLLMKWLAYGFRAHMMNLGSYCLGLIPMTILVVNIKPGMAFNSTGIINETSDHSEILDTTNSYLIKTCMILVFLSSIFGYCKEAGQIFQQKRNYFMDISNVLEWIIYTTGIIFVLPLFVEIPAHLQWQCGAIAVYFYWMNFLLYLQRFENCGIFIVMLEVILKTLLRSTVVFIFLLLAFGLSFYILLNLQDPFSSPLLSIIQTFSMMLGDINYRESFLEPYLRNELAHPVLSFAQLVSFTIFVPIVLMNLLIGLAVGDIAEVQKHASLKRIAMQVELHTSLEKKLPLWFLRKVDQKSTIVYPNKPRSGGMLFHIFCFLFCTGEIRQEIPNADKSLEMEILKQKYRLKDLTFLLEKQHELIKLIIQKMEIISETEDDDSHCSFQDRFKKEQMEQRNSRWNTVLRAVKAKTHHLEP

Row | Structure (SMILES) | Activity [1] | Activity [2] | Activity [3] | max activation [4] | Activity [5] | EC50 [6] [nM] | EC50 ([7]; read-out: EC50) [µM] | max activation [8] [%] | Activity [9] | Activity [10] | Activity [11] | EC50 ([7]; trex-hek) | Activity [12] | Activity [13] | Activity [14]
1 | S=C=NCc1ccccc1 [BENZYL ISOTHIOCYANATE] | Non-toxic | inactive | Active | 49% | inactive | 250 | 223 | 95 | Active | Non-toxic | inactive |  |  |  | 
2 | C=CCN=C=S [ALLYL ISOTHIOCYANATE] | Non-toxic | inactive | Active | 25% | inactive |  | 160 | 97 | Active | Non-toxic | inactive |  |  |  | 
3 | CC(C)N=C=S [ISOPROPYL ISOTHIOCYANATE] | Non-toxic | inactive | Active | 50% | inactive | 530 | 100 | 82 | Active | Non-toxic | inactive |  |  |  | 
4 | CSCCCN=C=S |  |  | inactive | inactive | inactive | 450 |  | 94 | Active | Non-toxic | inactive | Not Active |  |  | 
5 | S=C=NCCc1ccccc1 [PHENETHYLISOTHIOCYANATE] | Non-toxic | inactive | Active | 43% | inactive | 370 | 180 | 94 | Active | Non-toxic | inactive |  |  |  | 
6 | C=CCCCCCN=C=S |  |  | inactive | inactive | inactive | 1050 |  | 90 | Active | Non-toxic | inactive | Not Active |  |  | 
7 | CCC(C)N=C=S (centres undefined) | Non-toxic | inactive | Active | 62% | inactive | 680 | 100 | 88 | Active | Non-toxic | inactive |  |  |  | 
8 | CSCCCCCN=C=S |  |  | inactive | inactive | inactive | 500 |  | 92 | Active | Non-toxic | inactive | Not Active |  |  | 
9 | C=CCCCCN=C=S |  |  | inactive | inactive | inactive | 1040 |  | 93 | Active | Non-toxic | inactive | Not Active |  |  | 
10 | Oc1ccc(CN=C=S)cc1 | Non-toxic | inactive | Active | 63% | inactive | 20000 | 170 | 96 |  |  |  |  | Active | inactive | Non-toxic
11 | CSCCCCCCCN=C=S |  |  | inactive | inactive | inactive | 610 |  | 90 | Active | Non-toxic | inactive | Not Active |  |  | 
12 | CC(C)CN=C=S |  |  |  | inactive | inactive | 690 |  | 89 | Active | Non-toxic | inactive | Not Active |  |  | 
13 | C=CCCCN=C=S |  |  | inactive | inactive | inactive | 540 |  | 90 | Active | Non-toxic | inactive | Not Active |  |  | 
14 | C=CCCN=C=S |  |  | inactive | inactive | inactive | 360 |  | 95 | Active | Non-toxic | inactive | Not Active |  |  | 
15 | CSCCCCCCN=C=S |  |  | inactive | inactive | inactive | 580 |  | 92 | Active |  | inactive | Not Active |  |  | 
